Screening results (PubChem)
NPY-Y2 PAM-ag = potentiates or activates human NPY-Y2 receptor; cells expressing NPY-Y2, potentiator/agonist read-out; actives 0.45% (n = 220,000); P49146; activation, % at 3.6 µM; in the data active = activation above about 27%;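 also: cells stimulated with NPY near EC25 plus isoproterenol at EC100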
RAM inhibit = inhibitors of the yeast RAM network. actives 1.8% (n = 190,000). AID 868. inhibition, % at 50 µM. S. cerevisiae dse1pr::URA3 reporter, 5-FOA growth OD615, 2 d; analog-sensitive cbk1-as2 kinase mutant strain;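 active = inhibition above a set limit, 3 SD over mean compound inhibition, cut at about 8.4% in these data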;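 also: inhibition rescues growth on 5-FOA so higher OD means more RAM inhibition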
Insulin prom inh = TRM-6 insulin promoter activity inhibition | TRM-6 cells, insulin promoter-eGFP reporter, imaging; reporter expression induced with tamoxifen | inhibition, % at 2 µM | actives 0.9% (n = 130,000) | AID 1273;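 active = inhibition above the mean plus 3 SD, with well images judged a real hit on visual review, cut at about 60% in these data, passing the limit was not always enough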
NPY Y1 blocker = blocks the human neuropeptide Y Y1 receptor. actives 1% (n = 200,000). HEK293-CNG Y1 cells, membrane potential fluorescence; NPY at EC95, then isoproterenol. inhibition, % at 3.6 µM. AID 1040;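 active = inhibition above the campaign mean inhibition of all tested compounds plus 3 SD, cut at about 20% in these data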
Target sequence (P25929 whole entry, looked up): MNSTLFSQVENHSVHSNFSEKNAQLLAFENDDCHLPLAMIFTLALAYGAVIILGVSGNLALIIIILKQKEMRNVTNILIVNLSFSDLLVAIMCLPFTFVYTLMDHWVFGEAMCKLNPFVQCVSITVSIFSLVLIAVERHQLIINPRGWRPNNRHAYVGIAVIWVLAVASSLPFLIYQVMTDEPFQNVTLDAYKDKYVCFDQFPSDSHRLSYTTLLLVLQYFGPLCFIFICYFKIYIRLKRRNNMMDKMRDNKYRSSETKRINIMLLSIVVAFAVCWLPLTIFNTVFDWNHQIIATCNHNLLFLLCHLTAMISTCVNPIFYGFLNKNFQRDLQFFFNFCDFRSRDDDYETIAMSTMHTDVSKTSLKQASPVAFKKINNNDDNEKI
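Material: Y1- and CNG-channel-expressing HEK293 cells / Probe or stimulus: NPY 25 nM then isoproterenol 1 µM plus Ro 20-1724 25 µM / Doses: 3.6 µM single dose, DMSO 0.4% / Schedule: compound incubation 1 h at room temperature, readout 45 min post-stimulation / Signal: membrane potential fluorescence / Benchmarks: isoproterenol-only wells as full block versus NPY-plus-isoproterenol wells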
NPY-Y1 PAM-ag = potentiates or activates human NPY-Y1 receptor; P25929; activation, % at 3.6 µM; NPY-Y1 expressing cells, potentiator/agonist activation; actives 0.37% (n = 220,000); in the data active = activation above about 33%, passing the limit was not always enough;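 also: cells stimulated with NPY at EC10 then isoproterenol at EC100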
NPY Y2 blocker = NPY-Y2 (human) receptor antagonism; P49146; NPY-Y2 expressing cells, antagonist mode; inhibition, % at 2.7 µM; actives 0.99% (n = 140,000); AID 793; in the data active = inhibition above about 17%
Numbers stand for hits; 0 = inactive; - = not tested or not shown. Only some compounds are listed: those with a hit (about 3.8% of all), similar ones and a draw of the others.

SMILES	NPY-Y2 PAM-ag	RAM inhibit	Insulin prom inh	NPY Y1 blocker	NPY-Y1 PAM-ag	NPY Y2 blocker
COc1ccc(CCNC(=O)Cc2ccc(OCc3ccccc3)c(OC)c2[N+](=O)[O-])cc1OCc1ccccc1	0	9.1	0	0	0	0
O=C(COc1ccccc1-c1ccccc1)N/N=C/c1ccccn1	0	11	-	0	0	-
O=C(Nc1nc2ccc(Cl)cc2s1)[C@@H]1CCCN1C(=O)c1cccs1	0	0	0	0	0	0
N#Cc1cc2cc3c(cc2nc1N1CCOCC1)OCO3	0	0	0	0	0	0
COc1ccccc1/C=C(\NC(=O)c1ccc(OC)c(OC)c1)C(=O)Nc1ccc([N+](=O)[O-])cc1	0	8.5	0	0	0	0
Cc1ccc(C)c(NC(=O)Cc2coc3cc4c(cc23)CCC4)c1	0	0	0	0	0	0
CC(=O)Nc1nc(C)c(Oc2cccc(C(F)(F)F)c2)c(=O)[nH]1	0	-	-	-	0	-
CCCC(c1nnnn1C(C)(C)C)N1CCN(c2ccccc2)CC1 (centres undefined)	0	0	-	21	0	-
Fc1cccc(NC(=S)N2CCCCC2)c1	0	0	-	0	104	0
CC(NC(=O)CN(c1cccc(C(F)(F)F)c1)S(=O)(=O)c1ccc(Cl)c([N+](=O)[O-])c1)c1ccccc1 (centres undefined)	50	0	0	0	75	0
COc1ccccc1N1C(=O)CC1(C#N)c1ccc(OCc2ccccc2)cc1 (centres undefined)	0	0	0	0	0	0
O=C(c1ccccc1)c1nc2ccccc2n(CCCn2c(=O)c(C(=O)c3ccccc3)nc3ccccc32)c1=O	0	9.6	0	0	0	0
CSc1nc(-c2ccco2)nn1S(=O)(=O)c1ccccc1	0	0	0	24	0	0
Cc1ccc(CN2CCN(/N=C/c3ccc(Cl)c([N+](=O)[O-])c3)CC2)cc1	0	0	0	0	0	-
Cc1cc(=O)[nH]c(N/N=C/c2ccc(Br)s2)n1	0	0	0	0	0	0
CCCCCCCCC[n+]1cccc2c3ccccc3ccc21	0	0	-	55	0	19
O=C(NCc1ccco1)C12CC3CC(CC(C3)C1)C2	0	0	0	0	0	0
O=C(CC1CCCCC1)OCn1nnc2ccccc2c1=O	103	0	0	0	107	0
CC1CC1C(=O)OCC(=O)NC(=O)NC12CC3CC(CC(C3)C1)C2 (centres undefined)	0	0	100	0	0	-
Cc1ccc(-c2nnc(SCc3ccc(C#N)cc3)n2Cc2ccco2)cc1	0	0	0	21	0	20
CN(C)c1ccc(S(=O)(=O)c2ccc(Cl)cc2)cc1	0	0	74	0	0	0
O=c1c2[nH]c3ccc(Br)cc3c2ncn1CCCn1ccnc1	0	0	79	0	0	0
O=C(NCc1cccnc1)C1CC(c2ccc(F)cc2)=NO1 (centres undefined)	0	0	-	0	0	0
O=C(NCc1ccccc1)N1CCC(n2cnc3cc(F)ccc32)CC1	0	0	78	0	0	0
COCCNC(=O)C1c2ccccc2C(=O)N(CCOC)C1c1ccc(F)cc1 (centres undefined)	0	0	0	0	0	0
SMILES	NPY-Y2 PAM-ag	RAM inhibit	Insulin prom inh	NPY Y1 blocker	NPY-Y1 PAM-ag	NPY Y2 blocker
Cc1ccc(Cl)cc1N1CCN(S(=O)(=O)c2cccc(S(=O)(=O)N3CCCC3)c2)CC1	0	0	0	0	0	0
C=C(C)c1cccc(C(C)(C)NC(=O)N(Cc2ccccc2)Cc2ccco2)c1	0	0	0	0	0	28
Cc1cc(=O)oc2cc(OCC(=O)OCC(=O)NCCc3ccccc3)ccc12	0	9.2	0	0	0	-
COc1ccc(C(=O)NCCN2C(=O)S/C(=C\c3cccnc3)C2=O)cc1[N+](=O)[O-]	0	-	-	-	0	-
COc1ccc([N+](=O)[O-])cc1NC(=O)CSc1ncccn1	0	0	0	0	0	-
Cc1nc(-c2ccc(NS(C)(=O)=O)cc2)cs1	0	0	73	0	0	0
CC(C)C(O)(C#CCN1CCCCC1)c1ccccc1 (centres undefined)	0	0	0	0	0	0
COc1ccc(-c2ccc(-c3nc4c(c(=O)[nH]c(=O)n4Cc4ccccc4)n3C)o2)c([N+](=O)[O-])c1	0	0	0	0	0	0
Cc1c(-c2cccc(Cl)c2)nc2ccccc2c1C(=O)OC/C(O)=C(\C#N)c1nc2ccccc2[nH]1	0	11	-	0	0	-
CC(C)C[C@H](NC(=O)c1nc[nH]c1C(=O)NC1CCN(C(=O)OC(C)(C)C)CC1)C(=O)OC(C)(C)C	0	0	-	0	0	-
